# Assay results collected from several papers.
# Each line is one published result; the experiments were not run side by side.
# Organism: Mycobacterium tuberculosis
# Effect on: microbial growth
Compound,test,system,conditions,MIC
CC(C)(C)C1CCC2(CC1)SCC(=O)N2NC(=O)c1[nH]c2ccc(Cl)cc2c1-c1ccccc1 (stereo not drawn),,ATCC27294 H37RV,,16 µM
CC(C)=CCC/C(C)=C/COCCOC1C2CC3CC(C2)CC1C3 (stereo not drawn),,,,50 µg/mL
CC1SC2(CCCC2)N(NC(=O)c2[nH]c3ccc(Cl)cc3c2-c2ccccc2)C1=O (stereo not drawn),,ATCC27294 H37RV,,250 µM
COc1nc2ccc(Br)cc2cc1[C@@H](c1ccccc1)[C@@](O)(CCN(C)C)c1cccc2ccccc12,resazurin,H37RV,14 days,0.51 µM
O=C(CNS(=O)(=O)c1ccc([N+](=O)[O-])cc1)N1CCN(C(c2ccc(F)cc2)c2ccc(F)cc2)CC1,,ATCC27294 H37RV,,25 µg/mL
CC[C@@H](CO)NCCN[C@@H](CC)CO,,ATCC27294 H37RV,7 days,1 µg/mL
[H]/N=C(/N)N[C@H]1[C@H](O)[C@@H](O)[C@H](O[C@@H]2O[C@@H](C)[C@](O)(C=O)[C@H]2O[C@@H]2O[C@@H](CO)[C@H](O)[C@@H](O)[C@@H]2NC)[C@@H](N/C(N)=N\[H])[C@@H]1O,,H37RV,5 days,1.5 µM
Cc1ccc(C)n1-c1ccc(-c2nnc(-c3cccc([N+](=O)[O-])c3)[nH]2)cc1,broth dilution,H37RV,21 days,16 µg/mL
O=[N+]([O-])c1ccc(/C(O)=C/C(=S)S)cc1,,ATCC27294 H37RV,8 days,7.8 µg/mL
O=[N+]([O-])c1cn2c(n1)OC[C@@H](OCc1ccc(N3CCCCC3)cc1)C2,,H37RV,,0.4 to 0.8 µg/mL
Cc1c(Cc2ccc(Cl)cc2)c(=O)n2c([nH]c3ccccc32)c1C#N,broth dilution,H37RV,,1 µg/mL
Cc1ccn2c(C(=O)NCc3cccc(S(F)(F)(F)(F)F)c3)c(C)nc2c1,,H37RV,5 days,0.65 µM
COC(=O)c1cc(-c2cccc(NC(=S)NC3CCCCC3)c2)on1,,ATCC27294 H37RV,7 days,2 µg/mL
NNC(=O)c1ccncc1,resazurin,H37RA,14 days,0.05 µg/mL
CNC(=O)c1cc(Oc2ccc(NC(=O)Nc3ccc(Cl)c(C(F)(F)F)c3)cc2)ccn1,,H37RV,,25 µM
COC(=O)c1cc(-c2cccc(NC(=O)Nc3ccccc3)c2)on1,,ATCC27294 H37RV,7 days,4 µg/mL
O=C1CC[C@@H]2CN(Cc3ccccc3)CC[C@@]23OC[C@H](C2CC2)N13,,H37RV,,37 µM
O=C1C(=NNc2nc(-c3ccccc3)cs2)C(N=Cc2cccc(Cl)c2)=NN1c1ccccc1,resazurin,H37RV,,6.25 µg/mL
COC(=O)c1cc(-c2cccc(NC(=O)Nc3ccccc3C)c2)on1,,ATCC27294 H37RV,7 days,2 µg/mL
C[C@H]1c2cccc(O)c2C(=O)C2=C(O)[C@]3(O)C(=O)C(C(N)=O)=C(O)[C@@H](N(C)C)[C@@H]3[C@@H](O)[C@@H]21,resazurin,H37RA,14 days,1 µg/mL
COC(=O)c1cc(-c2cccc(NC(=O)Nc3cccc(F)c3)c2)on1,,ATCC27294 H37RV,7 days,2 µg/mL
C=C[C@@H](O)C#CC#C[C@@H](O)/C=C\CCCCCCC,resazurin,ATCC27294 H37RV,7 days,26.7 µg/mL
NNC(=O)c1ccncc1,,H37RV,,> 13.7 µg/mL
NNC(=O)c1ccncc1,,"THP-1, H37RV",,0.22 µM
NNC(=O)c1ccncc1,,W4,,0.14 µM
COC(=O)c1cc(-c2cccc(NC(=O)Nc3ccccc3OC)c2)on1,,ATCC27294 H37RV,7 days,0.5 µg/mL
O=C1C(=NNc2nc(-c3ccccc3)cs2)C(N=Cc2ccccc2)=NN1c1ccccc1,resazurin,H37RV,,6.25 µg/mL
CC1=NN(CNc2c(O)c(S(=O)(=O)O)cc3ccccc23)C(=O)C1=NNn1c(-c2ccccc2)nc2ccccc2c1=O,resazurin,H37RV,,20.9 µM
CCC1CCC2(CC1)SCC(=O)N2NC(=O)c1[nH]c2ccc(Cl)cc2c1-c1ccccc1 (stereo not drawn),,ATCC27294 H37RV,,250 µM
CC(C)[C@H]1CO[C@]23CCN(Cc4ccc(C(F)(F)F)cc4)C[C@H]2CCC(=O)N13,,H37RV,7 days,0.16 µM
Cc1ccc(C)n1-c1ccc(-c2n[nH]c(=S)[nH]2)cc1,broth dilution,H37RV,21 days,2 µg/mL
O=C1C(=NNc2nc(-c3ccccc3)cs2)C(N=Cc2ccccc2Cl)=NN1c1ccccc1,resazurin,H37RV,5 days,51.5 µM
N#Cc1cc(C(F)(F)F)cc2c(=O)nc(N3CCN(CC4COC4)CC3)sc12,resazurin,H37RV,,> 2 µM
Cc1ccc(C)n1-c1ccc(-c2nnco2)cc1,broth dilution,H37RV,21 days,4 µg/mL
CC[C@@H](CO)NCCN[C@@H](CC)CO,,H37RV,,5 µg/mL
CO[C@H]1/C=C/O[C@@]2(C)Oc3c(C)c(O)c4c(O)c(c(/C=N/N5CCN(C)CC5)c(O)c4c3C2=O)NC(=O)/C(C)=C\C=C\[C@H](C)[C@H](O)[C@@H](C)[C@@H](O)[C@@H](C)[C@H](OC(C)=O)[C@@H]1C,,ATCC27294 H37RV,,< 0.1 µg/mL
CN[C@H](CC(C)C)C(=O)N[C@H]1C(=O)N[C@@H](CC(N)=O)C(=O)N[C@H]2C(=O)N[C@H]3C(=O)N[C@H](C(=O)N[C@H](C(=O)O)c4cc(O)cc(O)c4-c4cc3ccc4O)[C@H](O)c3ccc(c(Cl)c3)Oc3cc2cc(c3O[C@@H]2O[C@H](CO)[C@@H](O)[C@H](O)[C@H]2O[C@H]2C[C@](C)(N)[C@H](O)[C@H](C)O2)Oc2ccc(cc2Cl)[C@H]1O,,H37RV,14 days,12.5 µg/mL
C[C@@H]1CN(CC2CCCCC2)C[C@H](C)N1c1nc(=O)c2cc(C(F)(F)F)cc(C#N)c2s1,resazurin,H37RV,,> 2 µM
COC(=O)c1cc(-c2cccc(NC(=O)Nc3ccc(C)c(Cl)c3)c2)on1,,ATCC27294 H37RV,7 days,16 µg/mL
CC[C@@H](CO)NCCN[C@@H](CC)CO,,H37RV,5 days,6.6 µM
CO[C@H]1/C=C/O[C@@]2(C)Oc3c(C)c(O)c4c(O)c(c(/C=N/N5CCN(C)CC5)c(O)c4c3C2=O)NC(=O)/C(C)=C\C=C\[C@H](C)[C@H](O)[C@@H](C)[C@@H](O)[C@@H](C)[C@H](OC(C)=O)[C@@H]1C,,,,0.02 µg/mL
O=C1C(=NNc2nc(-c3ccccc3)cs2)C(N=Cc2ccccc2O)=NN1c1ccccc1,resazurin,H37RV,,25 µg/mL
Cc1c(Cc2ccc(C(C)(C)C)cc2)c(=O)n2c([nH]c3ccccc32)c1C#N,broth dilution,H37RV,,1 µg/mL
O=C1C(=NNc2nc(-c3ccccc3)cs2)C(N=Cc2ccc(Cl)cc2)=NN1c1ccccc1,resazurin,H37RV,5 days,51.5 µM
CN[C@H](CC(C)C)C(=O)N[C@H]1C(=O)N[C@@H](CC(N)=O)C(=O)N[C@H]2C(=O)N[C@H]3C(=O)N[C@H](C(=O)N[C@H](C(=O)O)c4cc(O)cc(O)c4-c4cc3ccc4O)[C@H](O)c3ccc(c(Cl)c3)Oc3cc2cc(c3O[C@@H]2O[C@H](CO)[C@@H](O)[C@H](O)[C@H]2O[C@H]2C[C@](C)(N)[C@H](O)[C@H](C)O2)Oc2ccc(cc2Cl)[C@H]1O,resazurin,H37RA,14 days,65 µg/mL
CCc1nc2ccc(Cl)cn2c1C(=O)NCc1cccc(S(F)(F)(F)(F)F)c1,,H37RV,5 days,0.28 µM
O=C(CCNS(=O)(=O)c1ccccc1[N+](=O)[O-])N1CCN(C(c2ccc(F)cc2)c2ccc(F)cc2)CC1,,ATCC27294 H37RV,,> 25 µg/mL
COC(=O)c1cc(-c2cccc(NC(=O)Nc3ccc(F)cc3)c2)on1,,ATCC27294 H37RV,7 days,0.5 µg/mL
CC1SC2(CCC(c3ccccc3)CC2)N(NC(=O)c2[nH]c3ccc(Cl)cc3c2-c2ccccc2)C1=O (stereo not drawn),,ATCC27294 H37RV,,7.8 µM
COC1C(O)C(n2ccc(=O)[nH]c2=O)OC1C(OC1OC(C(=O)Nc2ccc(F)c(F)c2)=CC(O)C1O)C(N)=O (stereo not drawn),resazurin,H37RV,,1.56 µg/mL
C=C[C@@]1(C)CC[C@@H]2C(C)(C)c3cccc4[nH]c5c(c34)[C@@]2(O)[C@]1(C#N)[C@H]1O[C@H]1C5(C)C,,H37RV,,11.3 µM
